Laboratory results as given in ChEMBL document CHEMBL4145662, “Novel Nonsteroidal Progesterone Receptor (PR) Antagonists with a Phenanthridinone Skeleton” (ACS Med Chem Lett, 2018).
pIC50: −log10 of the molar value. Calls of active or inactive are those of the source. The calls are words filed in the database; no cut-off is given here.

Legend:
[1] = molecular target: T1, Nuclear receptor ROR-gamma (Homo sapiens, UniProt P51449); assay: Antagonist activity at human RORgamma1 expressed in HEK293 cells after 24 hrs by luciferase reporter gene assay; type: cell-based
T1 sequence (P51449 whole entry): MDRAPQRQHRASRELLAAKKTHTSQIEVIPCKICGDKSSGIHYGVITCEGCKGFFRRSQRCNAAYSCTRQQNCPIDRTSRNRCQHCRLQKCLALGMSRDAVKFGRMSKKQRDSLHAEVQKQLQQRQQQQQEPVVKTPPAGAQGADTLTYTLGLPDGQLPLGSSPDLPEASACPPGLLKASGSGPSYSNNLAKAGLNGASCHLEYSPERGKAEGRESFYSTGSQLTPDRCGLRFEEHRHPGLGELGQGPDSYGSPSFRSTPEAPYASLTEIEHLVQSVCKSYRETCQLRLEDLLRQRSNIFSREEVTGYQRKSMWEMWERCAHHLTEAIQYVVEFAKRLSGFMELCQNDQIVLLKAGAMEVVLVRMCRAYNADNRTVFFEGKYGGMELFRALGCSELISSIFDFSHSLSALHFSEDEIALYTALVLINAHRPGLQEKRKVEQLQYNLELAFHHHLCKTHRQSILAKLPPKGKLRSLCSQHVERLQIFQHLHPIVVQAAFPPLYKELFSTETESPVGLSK
Outline: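 Inverse agonism at RORα, RORβ or RORγ measured by reporter gene assay.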

[2] = Apparent permeability across apical to basolateral side in human Caco2 cells at 10 uM; type: ADME, cell-based; conditions: caco-2, 10 µM
[3] = Stability in human liver microsomes at 0.1 uM by LC-MS/MS analysis; type: ADME, microsome
Androgen receptor = molecular target: T2, Androgen receptor (Homo sapiens, UniProt P10275); assay: Antagonist activity at human CMX-AR expressed in HEK293 cells assessed as reduction in dihydrotestosterone-induced transactivation activity after 24 hrs by luciferase reporter gene assay; type: cell-based
T2 sequence (P10275 whole entry): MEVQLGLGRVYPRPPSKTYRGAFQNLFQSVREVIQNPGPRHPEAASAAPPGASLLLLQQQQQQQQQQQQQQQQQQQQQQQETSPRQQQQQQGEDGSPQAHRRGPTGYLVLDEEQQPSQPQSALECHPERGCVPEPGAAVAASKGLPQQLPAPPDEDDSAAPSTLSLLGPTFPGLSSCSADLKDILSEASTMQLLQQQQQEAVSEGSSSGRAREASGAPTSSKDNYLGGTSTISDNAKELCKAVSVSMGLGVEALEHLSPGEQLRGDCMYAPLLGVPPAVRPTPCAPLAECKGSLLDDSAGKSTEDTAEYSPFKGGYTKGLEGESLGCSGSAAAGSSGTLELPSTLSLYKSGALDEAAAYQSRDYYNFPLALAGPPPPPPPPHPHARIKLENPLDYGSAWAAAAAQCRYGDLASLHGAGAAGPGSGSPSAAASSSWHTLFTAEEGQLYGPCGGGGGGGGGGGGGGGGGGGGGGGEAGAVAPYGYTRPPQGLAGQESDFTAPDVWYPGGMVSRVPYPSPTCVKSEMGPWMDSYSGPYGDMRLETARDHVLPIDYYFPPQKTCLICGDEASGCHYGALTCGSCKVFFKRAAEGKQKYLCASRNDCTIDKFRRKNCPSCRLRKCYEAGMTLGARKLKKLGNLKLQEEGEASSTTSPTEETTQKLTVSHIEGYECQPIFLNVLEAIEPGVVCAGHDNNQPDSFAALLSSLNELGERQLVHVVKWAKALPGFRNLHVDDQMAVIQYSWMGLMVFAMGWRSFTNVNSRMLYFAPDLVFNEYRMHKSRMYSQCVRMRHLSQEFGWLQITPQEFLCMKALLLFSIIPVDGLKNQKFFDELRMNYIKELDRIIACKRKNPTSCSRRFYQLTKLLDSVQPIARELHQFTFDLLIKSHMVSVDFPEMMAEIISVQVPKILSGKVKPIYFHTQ
Outline: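 AR antagonism measured by reporter gene assay with dihydrotestosterone (0.3 nM) as agonist.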

[4] = molecular target: T3, Oxysterols receptor LXR-beta (Homo sapiens, UniProt P55055); assay: Antagonist activity at human GAL4N-fused LXRbeta LBD expressed in HEK293 cells assessed as reduction in T0901317-induced transactivation activity after 24 hrs by luciferase reporter gene assay; type: cell-based
T3 sequence (P55055 whole entry): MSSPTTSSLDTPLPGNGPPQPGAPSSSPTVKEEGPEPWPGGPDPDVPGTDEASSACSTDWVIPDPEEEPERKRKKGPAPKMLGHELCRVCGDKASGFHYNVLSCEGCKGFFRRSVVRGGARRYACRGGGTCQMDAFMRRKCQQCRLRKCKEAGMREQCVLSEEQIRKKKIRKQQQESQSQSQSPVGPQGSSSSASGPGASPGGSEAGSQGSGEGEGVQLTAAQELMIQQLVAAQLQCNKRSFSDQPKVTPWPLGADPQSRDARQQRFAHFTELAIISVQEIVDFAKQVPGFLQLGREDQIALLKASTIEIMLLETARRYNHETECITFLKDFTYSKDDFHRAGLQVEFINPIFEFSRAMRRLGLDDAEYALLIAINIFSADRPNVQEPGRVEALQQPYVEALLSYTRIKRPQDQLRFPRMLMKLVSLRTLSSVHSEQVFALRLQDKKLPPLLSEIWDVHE

[5] = molecular target: T4, Oxysterols receptor LXR-beta (Homo sapiens) (UniProt P55055); assay: Antagonist activity at human GAL4N-fused LXRbeta LBD expressed in HEK293 cells assessed as reduction in T0901317-induced transactivation activity at 20 uM after 24 hrs by luciferase reporter gene assay; type: cell-based
T4 sequence (whole entry): T3 sequence (P55055 whole entry)

Structure (SMILES) | pIC50 [1] | Papp [2] | Stability [3] | pIC50 (Androgen receptor) | pIC50 [4] | Activity [5]
Cc1cc(C(O)(C(F)(F)F)C(F)(F)F)cc2c1[nH]c(=O)c1ccccc12 | < 4.70 | Permeable | Stable | < 4.70 | < 4.70 | 
Cc1cc(C(O)(C(F)(F)F)C(F)(F)F)cc2c1[nH]c(=O)c1cc(F)ccc12 |  |  |  | 5.74 |  | inactive
Cc1cc(C(O)(C(F)(F)F)C(F)(F)F)cc2c3ccc(F)cc3c(=O)n(C)c12 |  |  |  |  | < 4.70 | 
